High-throughput results: PubChem BioAssay, The Scripps Research Institute Molecular Screening Center
HTR5A ag = HTR5A agonists in luminescence cell assay, primary screen, counter-screen for OPRM1-OPRD1 heterodimer agonist project, full-deck HTS. 5-hydroxytryptamine receptor 5A (Homo sapiens), P47898. cell-based. activation, % at 9.3 µM. 340,000 compounds, 0.61% hits. AID 504692, 2011; in the data active = activation mostly above about 9.5%, no sharp cut-off; inactive = mostly below about 7.6%;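 also: 0% = cells with vehicle only and 100% = reference agonist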
MOR-DOR inv ag = inverse agonists of MOR-DOR heterodimerization, primary screen, cell-based, luminescence | Mu-type opioid receptor (Homo sapiens) + Delta-type opioid receptor (Homo sapiens), … | cell-based MOR-DOR heterodimer luminescence, inverse agonism | inhibition, % at 9.3 µM | 340,000 compounds, 0.21% hits; in the data active = inhibition above about 22%, passing the limit was not always enough;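 also: 0% = cells with DMSO and 100% = wells without cells with DMSO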
Target sequence (P35372 whole entry, looked up): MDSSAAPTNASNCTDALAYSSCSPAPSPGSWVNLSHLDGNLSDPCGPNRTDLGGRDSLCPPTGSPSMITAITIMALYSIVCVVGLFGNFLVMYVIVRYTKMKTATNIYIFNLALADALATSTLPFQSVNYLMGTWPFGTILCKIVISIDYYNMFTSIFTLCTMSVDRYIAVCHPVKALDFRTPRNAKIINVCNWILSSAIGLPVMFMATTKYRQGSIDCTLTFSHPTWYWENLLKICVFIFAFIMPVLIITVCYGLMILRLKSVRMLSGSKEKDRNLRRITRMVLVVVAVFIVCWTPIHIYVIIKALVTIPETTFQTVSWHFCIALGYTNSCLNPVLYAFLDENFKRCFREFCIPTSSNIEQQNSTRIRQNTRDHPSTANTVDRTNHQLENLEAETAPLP
Target sequence (P41143 whole entry, looked up): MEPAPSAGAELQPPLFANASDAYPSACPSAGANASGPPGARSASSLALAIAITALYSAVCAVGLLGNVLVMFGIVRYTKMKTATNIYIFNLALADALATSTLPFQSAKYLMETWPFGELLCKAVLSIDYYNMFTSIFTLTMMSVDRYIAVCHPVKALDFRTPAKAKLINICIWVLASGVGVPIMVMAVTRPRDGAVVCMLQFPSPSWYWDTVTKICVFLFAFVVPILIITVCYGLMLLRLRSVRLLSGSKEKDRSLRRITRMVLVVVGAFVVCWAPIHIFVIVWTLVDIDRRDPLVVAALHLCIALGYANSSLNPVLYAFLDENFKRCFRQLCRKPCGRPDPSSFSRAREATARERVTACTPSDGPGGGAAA
OPRM1-OPRD1 ag = agonists of OPRM1-OPRD1 heterodimerization, primary screen, cell-based, luminescence. AID 504326, 2011. 340,000 compounds, 0.3% hits. activation, % at 9.3 µM. cells. Mu-type opioid receptor (Homo sapiens) + Delta-type opioid receptor (Homo sapiens), …; in the data active = activation above about 18%;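 also: 0% = vehicle-treated cells and 100% = reference agonist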
MC4R ag barr = MC4R agonists recruiting beta-arrestin, primary screen, cell-based, luminescence, agonist arm of biased-ligand search; Melanocortin receptor 4 (Homo sapiens), P32245; U2OS MC4R beta-arrestin complementation; percent of melanotan II response, DMSO zero; activation, % at 8.9 µM; 360,000 compounds, 0.98% hits;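 active = activation above a per-plate cutoff, the mean activation of sample wells on that plate plus 3 SD, cut at about 8% in these data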
MC4R antagonist = MC4R antagonists of cAMP signaling, primary screen, cell-based, TR-FRET, antagonist arm of biased-ligand search; 360,000 compounds, 0.48% hits; inhibition, % at 6.5 µM; MC4R-expressing cells, MTII-stimulated cAMP, LANCE TR-FRET; Melanocortin receptor 4 (Homo sapiens), P32245; AID 540295, 2011;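 active = inhibition above its plate's cutoff, the mean of tested wells on that plate plus 3 SD, cut at about 29% in these data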;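 also: 0% = Melanotan II alone and 100% = Melanotan II plus saturating MCL0020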
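System: U2OS cells stably expressing human melanocortin 4 receptor (MC4R). Reagent: Melanotan II challenge after compound preincubation. Doses: 6.5 µM. Times: 30-min compound, 1-h challenge, 1-h detection, room temperature. Measured by: TR-FRET with Eu-cAMP and labeled anti-cAMP, 671 nm. Replicates: singlicate.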
HTR5A inv ctr = HTR5A inverse agonists in luminescence cell assay, primary screen, counter-screen for OPRM1-OPRD1 heterodimer inverse agonist project, full-deck HTS. inhibition, % at 9.3 µM. AID 504634, 2011. HTR5A cell line, inverse agonism. 340,000 compounds, 0.083% hits; in the data active = inhibition mostly above about 23%, no sharp cut-off; inactive = mostly below about 18%;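 also: 0% = cells with DMSO and 100% = no-cell wells with DMSO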
OPRM1-D1 inv cf = inverse agonists of MOR-DOR heterodimerization, confirmation, cell-based, luminescence. shares compounds with MOR-DOR inv ag. cells expressing OPRM1/OPRD1 heterodimer. inhibition, % at 9.3 µM. 580 compounds, 20% hits; in the data active = inhibition above about 32%;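 also: 0% = cells with DMSO and 100% = wells lacking cells with DMSO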
HTR5A inv ctr2 = HTR5A inverse agonists, counter-screen for OPRM1-OPRD1 inverse agonist project, cell-based, luminescence. HTR5A-expressing cells, inverse agonism. 580 tested, under 10 active. shares compounds with MOR-DOR inv ag. inhibition, % at 9.3 µM; call rule not given here;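 also: 0% = cells with DMSO and 100% = no-cell wells with DMSO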
* = called active by the depositor; i = inactive; . = not tested or not shown. Rows were chosen to be rich in hits. Some 2.4% of all compounds tested hit in one or more screens of this group.

SMILES	HTR5A ag	MOR-DOR inv ag	OPRM1-OPRD1 ag	MC4R ag barr	MC4R antagonist	HTR5A inv ctr	OPRM1-D1 inv cf	HTR5A inv ctr2
Cc1nc(-n2[nH]c3c(c2=O)CCCC3)[nH]c(=O)c1Cc1ccccc1	-5.8	37.3*	-6.0	-4.2	-7.7	28.3	7.5	4.6
Cc1csc(SCC(=O)Nc2ccccn2)n1	-0.3	20.0	-4.4	-0.9	2.7	1.8	.	.
CCOc1ccc(NC(=O)CSc2nc3c([nH]c4ccccc43)c(=O)n2C)cc1	-5.3	6.1	-1.0	-0.1	7.9	15.6	.	.
Cc1ccc(C(=O)NNc2c3ccccc3nc3ccccc23)cc1	-6.0	14.6	-2.8	-1.9	-13.3	16.1	.	.
CC(=O)c1cccc(N(CC(=O)NC2CCCCC2)C(=O)Cn2nnc(-c3ccccc3)n2)c1	3.0	-10.3	1.3	0.5	8.2	-9.0	.	.
CN(C)c1nc(=NCc2ccco2)ss1	-6.1	65.9*	-12.8	-1.2	9.5	22.2	-71.7	-48.9
Nc1nc(SCn2nnc3ccccc3c2=O)n[nH]1	1.8	7.8	-1.6	-2.8	0.2	15.8	.	.
CC(C)CCNc1nc(N)c([N+](=O)[O-])c(N2CCCCCC2)n1	4.8	-42.2	9.3	3.7	10.7	-16.8	.	.
O=C(COC(=O)c1cnccn1)c1cccc([N+](=O)[O-])c1	-7.9	65.5*	-12.3	-0.2	1.5	-2.1	-254.2	-45.5
CN(C)CCCN(C(=O)CCc1ccccc1)c1nc2ccc(F)cc2s1	3.2	6.1	-1.1	-0.9	-2.4	14.0	.	.
O=C(CCC(=O)OCC(=O)c1cccc([N+](=O)[O-])c1)Nc1ccccc1Cl	-12.2	76.8*	-16.8	-1.9	5.2	25.8	-55.8	1.0
CCCCn1c(NC(C)CC)nc2c1c(=O)[nH]c(=O)n2C (stereo not drawn)	8.0	-4.3	0.8	1.7	2.4	-22.4	.	.
O=C(Cc1ccccc1)OCC(=O)c1cccc([N+](=O)[O-])c1	-0.2	52.2*	-12.7	1.2	2.5	0.7	28.6	8.5
Cc1ccc(NNC(=O)C(=O)N2CCCCC2)cc1	-0.8	27.9*	-5.4	-0.8	6.0	2.8	3.3	-5.8
O=C(CC1(O)C(=O)N(Cc2ccccc2)c2ccccc21)c1ccncc1 (stereo not drawn)	-8.9	39.7*	-8.1	-1.7	-8.4	21.7	-151.6	-116.8
O=C(OCC(=O)c1ccc(Cl)cc1Cl)c1ccc2c(c1)C(=O)N(c1cccc3ncccc13)C2=O	-2.2	43.1*	-8.3	-1.6	-3.7	1.6	-61.3	-31.6
O=S(=O)(Nc1cccc2ncccc12)c1cccs1	-9.7	47.5*	-9.6	-2.8	10.4	20.9	-195.8	-13.3
O=C(O)CCC(=O)NN1C(=O)c2ccccc2NC1c1ccco1 (stereo not drawn)	-2.8	17.4	-3.3	0.8	14.0	-12.4	.	.
O=C1C2=C(c3ccccc31)[N+](=O)C1CCCCC1N2[O-] (stereo not drawn)	1.6	55.9*	-13.4	-2.2	3.7	16.9	2.8	1.5
COc1ccc(C(=O)CSc2nc(=O)n3ccc(C)cc3n2)cc1	.	.	.	0.4	8.3	.	.	.
Cn1ccc(NC(=O)c2ccc([N+](=O)[O-])cc2)n1	6.5	7.4	-1.9	-1.6	-3.0	-16.6	.	.
O=C(C1=C(Nc2ccccc2)c2ccccc2S(=O)(=O)N1)c1ccccc1	-3.5	31.5*	-5.7	-2.1	5.8	7.2	18.9	13.9
O=C1N=c2ccccc2=C1c1c(O)n(-c2cccc(F)c2)[nH]c1=O	-7.0	36.5*	-6.1	-2.2	-0.3	18.7	-44.1	9.9
CCC(C)c1ccc(O)c(NC(=S)NC(=O)c2cccnc2)c1 (stereo not drawn)	-7.0	47.2*	-8.6	-2.6	28.1	19.3	i	-3.0
CC1CCN(c2ccccc2NC(=S)NC(=O)c2cccs2)CC1	0.6	1.1	-0.2	1.7	4.3	-1.6	.	.
SMILES	HTR5A ag	MOR-DOR inv ag	OPRM1-OPRD1 ag	MC4R ag barr	MC4R antagonist	HTR5A inv ctr	OPRM1-D1 inv cf	HTR5A inv ctr2
O=C(CN1C(=O)C(=O)c2ccccc21)c1ccccc1	-5.2	52.2*	-10.9	-1.2	0.6	19.3	-163.3	-19.1
O=C(NC(NC(=S)N1CCOCC1)C(Cl)(Cl)Cl)c1cccc2ccccc12 (stereo not drawn)	-3.0	5.7	-1.1	-1.6	0.7	12.3	.	.
COC(=O)[C@H](Cc1c[nH]c2ccccc12)NC(=O)NCc1ccc(OC)c(OC)c1	2.1	13.6	-2.7	-0.3	-3.3	-7.8	.	.
Cc1nc2c(nc1C)C(=O)c1ccccc1C2=O	0.6	8.7	-2.0	-1.5	-18.1	-2.1	.	.
O=C(CNS(=O)(=O)c1ccccc1)OCC(=O)c1cccc([N+](=O)[O-])c1	-7.7	61.3*	-11.6	-0.5	1.0	13.8	17.4	5.2
CCCN(CCC)c1nc(-c2ccccn2)nc2ccccc12	-0.8	39.2*	-8.7	-3.8	17.8	3.0	-159.4	-18.6
CC1Nc2ncnc(N3CCN(c4ccccc4)CC3)c2N(Cc2ccc(Cl)cc2)C1=O (stereo not drawn)	-10.6	56.7*	-9.7	-3.6	6.4	28.4	33.4*	62.6*
COc1ccc(-c2csc3nc[nH]c(=O)c23)cc1	2.5	9.1	-1.8	-2.1	-0.8	-11.4	.	.
FC(F)(F)c1nc2ccccc2n2c(-c3ccc(Cl)cc3)nnc12	-4.3	30.6*	-6.6	-2.6	6.7	9.3	14.2	4.1
CCCCCC(=O)NNC(=S)NC(=O)c1ccccc1[N+](=O)[O-]	-8.5	30.0*	-5.8	-1.0	13.5	-3.0	-140.2	10.6
CC(=O)c1ccc(NS(=O)(=O)c2ccc([N+](=O)[O-])cc2)cc1	-2.6	9.1	-1.7	-1.0	2.9	10.9	.	.
Cc1cc(C)nc(NNS(=O)(=O)c2ccc(F)c(Cl)c2)n1	-4.9	44.2*	-8.1	-0.6	-8.5	12.2	62.3*	-5.2
Cc1cnn(CCC(=O)NNC(=S)Nc2ccc(F)cc2)c1	-2.9	31.1*	-5.5	-1.9	-2.7	7.6	40.4*	0.7
COCCNC(=O)C1(C)CCCN(C(=O)Cc2ccc3ccccc3c2)C1 (stereo not drawn)	.	.	.	-0.9	2.8	.	.	.
CC(C)(C)c1ccc(S(=O)(=O)NC(=O)C2(C)CCN2C(=O)Cc2ccccc2Cl)cc1 (stereo not drawn)	.	.	.	1.2	1.7	.	.	.
